ChEMBL document CHEMBL1158043, “Allergy-preventive phenolic glycosides from Populus sieboldii” (J Nat Prod, 2006)
Active and inactive are the calls of the source. The rule behind the calls is not given here.

Legend:
[1] = test system: Mus musculus; test: Allergy preventing effect in hen egg […]-sensitized ddY mouse assessed as inhibition of blood flow decrease in tail artery at 20 mg/kg, po after 6 days relative to control; format: functional, organism-based; design: dose 20 mg/kg
In short: (§1)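 Male ddY mice, 5 weeks old, sensitized s.c. with 50 µg HEL in complete Freund's adjuvant on day 0. Compound given orally at 20 mg/kg on days 0, 3, 6 and 9, 1 h before measurement. After 10 min prewarming at 37 °C, tail subcutaneous blood flow was read by non-contact laser Doppler for 10 min daily over 9 days without anesthesia. Values are % of each mouse's normal flow, mean ± SE, n = 5, compared with HEL-sensitized controls.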

[2] = test system: Mus musculus; test: Allergy preventing effect in hen egg […]-sensitized ddY mouse assessed as inhibition of blood flow decrease in tail artery at 20 mg/kg, po after 7 days relative to control; format: functional, organism-based; design: dose 20 mg/kg; in short: as §1
[3] = test system: Platelet; test: Inhibition of platelet aggregation in hen egg […]-sensitized ddY mouse blood after 9 days; format: functional, tissue-based
In short: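 Mice were HEL-sensitized and dosed orally at 20 mg/kg as in the blood-flow assay. On day 9, whole blood was drawn under diethyl ether anesthesia, anticoagulated with 3.8% sodium citrate and held 30 min at room temperature. Aggregation was induced with 8 µM ADP and measured by screen filtration pressure on a whole-blood aggregometer. Read-out is cohesion rate, mean ± SE, n = 5.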

[4] = test system: Mus musculus; test: Allergy preventing effect in hen egg […]-sensitized ddY mouse assessed as inhibition blood flow decrease in tail artery at 20 mg/kg, po relative to control; format: functional, organism-based; design: dose 20 mg/kg; in short: as §1
[5] = test system: Mus musculus; test: Allergy preventing effect in hen egg […]-sensitized ddY mouse assessed as inhibition of blood flow decrease in tail artery at 20 mg/kg, po after 5 days relative to control; format: functional, organism-based; design: dose 20 mg/kg; in short: as §1

Structure (SMILES) | Activity [1] | Activity [2] | Activity [3] | Activity [4] | Activity [5]
COc1cc(O[C@@H]2O[C@H](CO)[C@@H](O)[C@H](O)[C@H]2O)c2c(c1)O[C@H](c1ccc(O)cc1)CC2=O | Active | Active | inactive | – | –
CC(=O)OC[C@H]1O[C@@H](Oc2cc(COC(=O)c3ccccc3)ccc2O)[C@H](O)[C@@H](O)[C@@H]1O | – | – | Active | Active | –
OCc1ccccc1O[C@@H]1O[C@H](CO)[C@@H](O)[C@H](O)[C@H]1O | – | – | – | – | Active
COc1cc(O)c(C(=O)/C=C/c2ccc(O)cc2)c(O[C@@H]2O[C@H](CO)[C@@H](O)[C@H](O)[C@H]2O)c1 | Active | Active | Active | – | –
O=C(OCc1ccc(O)c(O[C@@H]2O[C@H](CO)[C@@H](O)[C@H](O)[C@H]2O)c1)c1ccccc1 | – | – | Active | Active | –
